Reference: paper PMC10100219 (Chemistry (Weinheim an Der Bergstrasse, Germany), 2022)
Substitutions are numbered along the chain they refer to.

Experiments:
Experiment in all cases: UV-Vis titration, Soret spin-state shift
Type in all cases: binding
[1] = target: T1, CYP199A4 (Rhodopseudomonas palustris, UniProt Q2IU02)
T1 sequence (Q2IU02 1-410): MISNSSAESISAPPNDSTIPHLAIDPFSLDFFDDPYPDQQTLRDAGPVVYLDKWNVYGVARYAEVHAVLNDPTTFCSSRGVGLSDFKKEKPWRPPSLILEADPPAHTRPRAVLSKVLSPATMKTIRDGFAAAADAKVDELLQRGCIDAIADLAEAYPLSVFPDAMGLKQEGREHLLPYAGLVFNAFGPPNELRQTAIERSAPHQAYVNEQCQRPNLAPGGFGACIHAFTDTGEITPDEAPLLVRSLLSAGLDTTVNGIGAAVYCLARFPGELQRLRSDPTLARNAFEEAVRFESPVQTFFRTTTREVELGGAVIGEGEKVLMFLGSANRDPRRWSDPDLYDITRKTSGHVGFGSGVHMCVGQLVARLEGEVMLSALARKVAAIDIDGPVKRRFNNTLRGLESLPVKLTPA

[2] = target: T2, CYP199A4 (Rhodopseudomonas palustris, UniProt Q2IU02, T253A)
T2 sequence (Q2IU02 1-410 T253A): T1 sequence (Q2IU02 1-410) with T253A
Procedure, shortened: (§1)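 CYP199A4 mutants (D251N, T252A) from Rhodopseudomonas palustris HaA2 were titrated with para-substituted benzoic acid test compounds, with UV-Vis monitoring to obtain Kd. Spectra were recorded from 700 to 250 nm at 600 nm min⁻¹, and repeated at 60 nm min⁻¹ to verify small Soret shifts. P450 concentration came from pyridine hemochromogen extinction coefficients: D251N 123±1, T252A 120±4 mM⁻¹ cm⁻¹.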

[3] = target: T3, CYP199A4 (Rhodopseudomonas palustris, UniProt Q2IU02, D252N)
T3 sequence (Q2IU02 1-410 D252N): T1 sequence (Q2IU02 1-410) with D252N
Procedure, shortened: as §1

Compound	Kd [1]	Kd [2]	Kd [3]
CCSc1ccc(C(=O)O)cc1 [4‐ethylthiobenzoic acid]	990 ± 50 nM	250 ± 50 nM	–
CSc1ccc(C(=O)O)cc1 [4‐methylthiobenzoic acid]	2300 ± 300 nM	1400 ± 100 nM	830 ± 80 nM
